Data published in ChEMBL document CHEMBL1159121, “Synthesis, in vitro structure-activity relationship, and in vivo studies of 2-arylthiazolidine-4-carboxylic acid amides as anticancer agents” (Bioorg Med Chem, 2010).

Assays:
HCT-15 = experiment: Growth inhibition of human HCT15 cells; format: functional
SNB-19 = experiment: Growth inhibition of human SNB19 cells; format: functional
SF-268 = experiment: Growth inhibition of human SF268 cells; format: functional
HCC 2998 = experiment: Growth inhibition of human HCC2998 cells; format: functional
SF-539 = experiment: Growth inhibition of human SF539 cells; format: functional
[1] = Antiproliferative activity against mouse B16-F1 cells after 48 hrs by SRB assay; format: functional, cell-based; settings: B16-F1, 48 h
How it was run: (§1)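 Melanoma lines and control fibroblasts grown at 37 °C, 5% CO2, then exposed to a wide concentration range for 48 h in round-bottom 96-well plates. Fixed with 10% TCA, stained with SRB, protein read at 560 nm. IC50 (50% growth inhibition versus untreated) obtained by nonlinear regression.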

PC-3 = experiment: Growth inhibition of human PC3 cells; format: functional
SF-295 = experiment: Growth inhibition of human SF295 cells; format: functional
MDA-MB-231 = experiment: Growth inhibition of human MDA-MB-231 cells; format: functional
OVCAR-8 = experiment: Growth inhibition of human OVCAR8 cells; format: functional
COLO 205 = experiment: Growth inhibition of human COLO205 cells; format: functional
OVCAR-3 = experiment: Growth inhibition of human OVCAR-3 cells; format: functional
SR = experiment: Growth inhibition of human SR cells; format: functional
UO-31 = experiment: Growth inhibition of human UO31 cells; format: functional
SNB-75 = experiment: Growth inhibition of human SNB75 cells; format: functional
CCRF-CEM = experiment: Growth inhibition of human CCRF-CEM cells; format: functional
OVCAR-5 = experiment: Growth inhibition of human OVCAR5 cells; format: functional
M14 = experiment: Growth inhibition of human M14 cells; format: functional
HOP-62 = experiment: Growth inhibition of human HOP62 cells; format: functional
UACC-257 = experiment: Growth inhibition of human UACC257 cells; format: functional
[2] = Growth inhibition of human […] cells; format: functional
HCT-116 = experiment: Growth inhibition of human HCT116 cells; format: functional
HL-60(TB) = experiment: Growth inhibition of human HL-60(TB) cells; format: functional
EKVX = experiment: Growth inhibition of human EKVX cells; format: functional
NCI-H522 = experiment: Growth inhibition of human NCI-H522 cells; format: functional
RXF 393 = experiment: Growth inhibition of human RXF393 cells; format: functional
TK-10 = experiment: Growth inhibition of human TK10 cells; format: functional
MOLT-4 = experiment: Growth inhibition of human MOLT4 cells; format: functional
ACHN = experiment: Growth inhibition of human ACHN cells; format: functional
NCI-H460 = experiment: Growth inhibition of human NCI-H460 cells; format: functional
SK-MEL-5 = experiment: Growth inhibition of human SK-MEL-5 cells; format: functional
LOX IMVI = experiment: Growth inhibition of human LOXIMVI cells; format: functional
IGROV-1 = experiment: Growth inhibition of human IGROV1 cells; format: functional
U-251 = experiment: Growth inhibition of human U251 cells; format: functional
HT-29 = experiment: Growth inhibition of human HT-29 cells; format: functional
SK-OV-3 = experiment: Growth inhibition of human SKOV3 cells; format: functional
UACC-62 = experiment: Growth inhibition of human UACC62 cells; format: functional
DU-145 = experiment: Growth inhibition of human DU145 cells; format: functional
[3] = Antiproliferative activity against human WM164 cells after 48 hrs by SRB assay; format: functional, cell-based; settings: WM164, 48 h; how it was run: as §1
[4] = Growth inhibition of human Hs 578T cells; format: functional
SW-620 = experiment: Growth inhibition of human SW620 cells; format: functional
BT-549 = experiment: Growth inhibition of human BT549 cells; format: functional
SN12C = experiment: Growth inhibition of human SN12C cells; format: functional
[5] = read-out: LC50 (the source's name)

What does the source list for CCCCCCCCCCCCCCCCCCNC(=O)[C@@H]1CSC(c2ccccc2)N1 (mixture of isomers)?
GI50 (HCT-15): 10.9 µM; TGI (HCT-15): 22.7 µM; CC50 (HCT-15; [5]): 47.7 µM; GI50 (SNB-19): 2.03 µM; TGI (SNB-19): 3.66 µM; CC50 (SNB-19; [5]): 6.6 µM; GI50 (SF-268): 1.2 µM; TGI (SF-268): 2.57 µM; CC50 (SF-268; [5]): 5.53 µM; GI50 (HCC 2998): 0.54 µM; TGI (HCC 2998): 1.8 µM; CC50 (HCC 2998; [5]): 4.24 µM; GI50 (SF-539): 1.72 µM; TGI (SF-539): 3.09 µM; CC50 (SF-539; [5]): 5.56 µM; IC50 [1]: 15.5 µM; GI50 (PC-3): 2.97 µM; TGI (PC-3): 10.7 µM; CC50 (PC-3; [5]): 32.8 µM; GI50 (SF-295): 4.37 µM; TGI (SF-295): 15.9 µM; CC50 (SF-295; [5]): 74.7 µM; GI50 (MDA-MB-231): 1.61 µM; TGI (MDA-MB-231): 3.12 µM; CC50 (MDA-MB-231; [5]): 6.05 µM; GI50 (OVCAR-8): 2.24 µM; TGI (OVCAR-8): 6.14 µM; CC50 (OVCAR-8; [5]): > 100 µM; GI50 (COLO 205): 2.32 µM; TGI (COLO 205): 4.98 µM; CC50 (COLO 205; [5]): 12.7 µM; GI50 (OVCAR-3): 4.27 µM; TGI (OVCAR-3): 16.2 µM; CC50 (OVCAR-3; [5]): 80.2 µM; GI50 (SR): 0.49 µM; TGI (SR): 1.79 µM; CC50 (SR; [5]): 6.79 µM; GI50 (UO-31): 2.31 µM; TGI (UO-31): 5.38 µM; CC50 (UO-31; [5]): 16.3 µM; GI50 (SNB-75): 2.64 µM; TGI (SNB-75): 4.15 µM; CC50 (SNB-75; [5]): 6.54 µM; GI50 (CCRF-CEM): 0.56 µM; TGI (CCRF-CEM): 2.1 µM; CC50 (CCRF-CEM; [5]): 6.5 µM; GI50 (OVCAR-5): 1.91 µM; TGI (OVCAR-5): 3.32 µM; CC50 (OVCAR-5; [5]): 5.76 µM; GI50 (M14): 1.44 µM; TGI (M14): 2.75 µM; CC50 (M14; [5]): 5.24 µM; GI50 (HOP-62): 1.77 µM; TGI (HOP-62): 3.15 µM; CC50 (HOP-62; [5]): 5.61 µM; GI50 (UACC-257): 2.13 µM; TGI (UACC-257): 4.23 µM; CC50 (UACC-257; [5]): 8.4 µM; GI50 [2]: 2.12 µM; TGI [2]: 4.63 µM; CC50 [2, 5]: 11.7 µM; GI50 (HCT-116): 1.31 µM; TGI (HCT-116): 2.58 µM; CC50 (HCT-116; [5]): 5.08 µM; GI50 (HL-60(TB)): 2.03 µM; TGI (HL-60(TB)): 3.8 µM; CC50 (HL-60(TB); [5]): 7.11 µM; GI50 (EKVX): 2.12 µM; TGI (EKVX): 4.72 µM; CC50 (EKVX; [5]): 12.3 µM; GI50 (NCI-H522): 3.52 µM; TGI (NCI-H522): 12.3 µM; CC50 (NCI-H522; [5]): > 100 µM; GI50 (RXF 393): 1.55 µM; TGI (RXF 393): 3.01 µM; CC50 (RXF 393; [5]): 5.85 µM; GI50 (TK-10): 7.46 µM; TGI (TK-10): 29.2 µM; CC50 (TK-10; [5]): > 100 µM; GI50 (MOLT-4): 0.86 µM; TGI (MOLT-4): 2.43 µM; CC50 (MOLT-4; [5]): 6.51 µM; GI50 (ACHN): 2.12 µM; TGI (ACHN): 4.9 µM; CC50 (ACHN; [5]): 13.5 µM; GI50 (NCI-H460): 1.41 µM; TGI (NCI-H460): 2.98 µM; CC50 (NCI-H460; [5]): 6.31 µM; GI50 (SK-MEL-5): 1.92 µM; TGI (SK-MEL-5): 3.63 µM; CC50 (SK-MEL-5; [5]): 6.87 µM; GI50 (LOX IMVI): 1.23 µM; TGI (LOX IMVI): 2.59 µM; CC50 (LOX IMVI; [5]): 5.48 µM; GI50 (IGROV-1): 2.3 µM; TGI (IGROV-1): 5.47 µM; CC50 (IGROV-1; [5]): 18.9 µM; GI50 (U-251): 1.8 µM; TGI (U-251): 3.19 µM; CC50 (U-251; [5]): 5.65 µM; GI50 (HT-29): 1.75 µM; TGI (HT-29): 3.41 µM; CC50 (HT-29; [5]): 6.67 µM; GI50 (SK-OV-3): 2.9 µM; TGI (SK-OV-3): 5.65 µM; CC50 (SK-OV-3; [5]): 18.6 µM; GI50 (UACC-62): 2.14 µM; TGI (UACC-62): 3.78 µM; CC50 (UACC-62; [5]): 6.68 µM; GI50 (DU-145): 3.78 µM; TGI (DU-145): 15.7 µM; CC50 (DU-145; [5]): 39.6 µM; IC50 [3]: 4.4 µM; GI50 [4]: 1.82 µM; TGI [4]: 4.08 µM; CC50 [4, 5]: 9.14 µM; GI50 (SW-620): 1.18 µM; TGI (SW-620): 2.4 µM; CC50 (SW-620; [5]): 4.9 µM; GI50 (BT-549): 0.84 µM; TGI (BT-549): 2.06 µM; CC50 (BT-549; [5]): 4.54 µM; GI50 (SN12C): 1.94 µM; TGI (SN12C): 3.35 µM; CC50 (SN12C; [5]): 5.79 µM
